ChEMBL document CHEMBL1255475, “Mutant prevention concentrations of four carbapenems against gram-negative rods” (2010)
≈ marks a conversion by molar mass, not a printed value.

Tests used:
Assay type in all cases: functional
[1] = tested on: Klebsiella pneumoniae; experiment: Antibacterial activity against beta-lactamase-positive ESBL-positive Klebsiella pneumoniae E453 assessed as mutant prevention concentration after overnight incubation
In short: (§1)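 Overnight growth on blood trypticase soy agar (35°C, air) was resuspended in 0.9% saline and counted on drug-free Mueller-Hinton agar. […] Colonies were retested by agar dilution to confirm mutants. MPC was the lowest concentration preventing resistant-mutant growth.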

[2] = tested on: Escherichia coli; experiment: Antibacterial activity against beta-lactamase-positive ESBL-negative Escherichia coli E437 incubated up to 7 days by agar dilution method; settings: E437, 168 h
In short: (§2)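 MIC by CLSI agar dilution, with quality-control strains in each run. Beta-lactamase status was set by 30 μg cefazolin Kirby-Bauer disk diffusion. ESBL status was set by cefotaxime and ceftazidime disks (30 μg) with and without clavulanic acid (10 μg).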

[3] = tested on: Klebsiella pneumoniae; experiment: Antibacterial activity against beta-lactamase-negative Klebsiella pneumoniae E362 assessed as mutant prevention concentration after overnight incubation
[4] = tested on: Acinetobacter baumannii; experiment: Antibacterial activity against Acinetobacter baumannii A910 assessed as mutant prevention concentration after overnight incubation
[5] = tested on: Escherichia coli; experiment: Antibacterial activity against beta-lactamase-positive ESBL-negative Escherichia coli E484 assessed as mutant prevention concentration after overnight incubation; in short: as §1
[6] = tested on: Klebsiella pneumoniae; experiment: Antibacterial activity against beta-lactamase-negative Klebsiella pneumoniae E359 assessed as mutant prevention concentration after overnight incubation
[7] = tested on: Klebsiella pneumoniae; experiment: Antibacterial activity against beta-lactamase-positive ESBL-negative Klebsiella pneumoniae E507 incubated up to 7 days by agar dilution method; settings: E507, 168 h
In short: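 MPC determination: overnight cultures on blood trypticase soy agar at 35°C in air were resuspended in 0.9% saline, and CFU were counted on drug-free Mueller-Hinton agar. […] Growth was retested by agar dilution to confirm mutants. MPC was the lowest concentration preventing resistant-mutant growth.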

[8] = tested on: Escherichia coli; experiment: Antibacterial activity against beta-lactamase-positive ESBL-positive Escherichia coli E451 assessed as mutant prevention concentration after overnight incubation; in short: as §1
[9] = tested on: Pseudomonas aeruginosa; experiment: Antibacterial activity against Pseudomonas aeruginosa P323 assessed as mutant prevention concentration after overnight incubation
[10] = tested on: Pseudomonas aeruginosa; experiment: Antibacterial activity against Pseudomonas aeruginosa P353 assessed as mutant prevention concentration after overnight incubation
[11] = tested on: Acinetobacter baumannii; experiment: Antibacterial activity against Acinetobacter baumannii A898 assessed as mutant prevention concentration after overnight incubation
[12] = tested on: Pseudomonas aeruginosa; experiment: Antibacterial activity against Pseudomonas aeruginosa P320 assessed as mutant prevention concentration after overnight incubation
[13] = tested on: Pseudomonas aeruginosa; experiment: Antibacterial activity against Pseudomonas aeruginosa P332 assessed as mutant prevention concentration after overnight incubation
[14] = tested on: Pseudomonas aeruginosa; experiment: Antibacterial activity against Pseudomonas aeruginosa P352 assessed as mutant prevention concentration after overnight incubation
[15] = tested on: Escherichia coli; experiment: Antibacterial activity against beta-lactamase-positive ESBL-positive Escherichia coli E460 assessed as mutant prevention concentration after overnight incubation; in short: as §1
[16] = tested on: Acinetobacter baumannii; experiment: Antibacterial activity against Acinetobacter baumannii A884 assessed as mutant prevention concentration after overnight incubation
[17] = tested on: Escherichia coli; experiment: Antibacterial activity against beta-lactamase-negative Escherichia coli E424 assessed as mutant prevention concentration after overnight incubation
[18] = tested on: Klebsiella pneumoniae; experiment: Antibacterial activity against beta-lactamase-positive ESBL-positive Klebsiella pneumoniae E475 incubated up to 7 days by agar dilution method; settings: E475, 168 h
[19] = tested on: Acinetobacter baumannii; experiment: Antibacterial activity against Acinetobacter baumannii A849 assessed as mutant prevention concentration after overnight incubation
[20] = tested on: Klebsiella pneumoniae; experiment: Antibacterial activity against beta-lactamase-positive ESBL-negative Klebsiella pneumoniae E472 assessed as mutant prevention concentration after overnight incubation; in short: as §1
[21] = tested on: Klebsiella pneumoniae; experiment: Antibacterial activity against beta-lactamase-positive ESBL-negative Klebsiella pneumoniae E477 incubated up to 7 days by agar dilution method; settings: E477, 168 h
[22] = tested on: Klebsiella pneumoniae; experiment: Antibacterial activity against beta-lactamase-negative Klebsiella pneumoniae E418 incubated up to 7 days by agar dilution method; settings: E418, 168 h
[23] = tested on: Klebsiella pneumoniae; experiment: Antibacterial activity against beta-lactamase-negative Klebsiella pneumoniae E417 assessed as mutant prevention concentration after overnight incubation
[24] = tested on: Klebsiella pneumoniae; experiment: Antibacterial activity against beta-lactamase-positive ESBL-negative Klebsiella pneumoniae E474 assessed as mutant prevention concentration after overnight incubation; in short: as §1
[25] = tested on: Acinetobacter baumannii; experiment: Antibacterial activity against Acinetobacter baumannii A896 assessed as mutant prevention concentration after overnight incubation
[26] = tested on: Klebsiella pneumoniae; experiment: Antibacterial activity against beta-lactamase-positive ESBL-positive Klebsiella pneumoniae E457 incubated up to 7 days by agar dilution method; settings: E457, 168 h; in short: as §2
[27] = tested on: Klebsiella pneumoniae; experiment: Antibacterial activity against beta-lactamase-negative Klebsiella pneumoniae E357 assessed as mutant prevention concentration after overnight incubation
[28] = tested on: Acinetobacter baumannii; experiment: Antibacterial activity against Acinetobacter baumannii A851 assessed as mutant prevention concentration after overnight incubation
[29] = tested on: Pseudomonas aeruginosa; experiment: Antibacterial activity against Pseudomonas aeruginosa P322 assessed as mutant prevention concentration after overnight incubation
[30] = tested on: Escherichia coli; experiment: Antibacterial activity against beta-lactamase-negative Escherichia coli E348 assessed as mutant prevention concentration after overnight incubation
[31] = tested on: Acinetobacter baumannii; experiment: Antibacterial activity against Acinetobacter baumannii A885 assessed as mutant prevention concentration after overnight incubation
[32] = tested on: Escherichia coli; experiment: Antibacterial activity against beta-lactamase-positive ESBL-positive Escherichia coli E451 incubated up to 7 days by agar dilution method; settings: E451, 168 h; in short: as §2
[33] = tested on: Acinetobacter baumannii; experiment: Antibacterial activity against Acinetobacter baumannii A850 assessed as mutant prevention concentration after overnight incubation
[34] = tested on: Acinetobacter baumannii; experiment: Antibacterial activity against Acinetobacter baumannii A929 assessed as mutant prevention concentration after overnight incubation
[35] = tested on: Acinetobacter baumannii; experiment: Antibacterial activity against Acinetobacter baumannii A931 assessed as mutant prevention concentration after overnight incubation
[36] = tested on: Pseudomonas aeruginosa; experiment: Antibacterial activity against Pseudomonas aeruginosa P334 assessed as mutant prevention concentration after overnight incubation
[37] = tested on: Escherichia coli; experiment: Antibacterial activity against beta-lactamase-negative Escherichia coli E347 incubated up to 7 days by agar dilution method; settings: E347, 168 h
[38] = tested on: Klebsiella pneumoniae; experiment: Antibacterial activity against beta-lactamase-positive ESBL-negative Klebsiella pneumoniae E511 assessed as mutant prevention concentration after overnight incubation; in short: as §1
[39] = tested on: Pseudomonas aeruginosa; experiment: Antibacterial activity against Pseudomonas aeruginosa P341 assessed as mutant prevention concentration after overnight incubation
[40] = tested on: Acinetobacter baumannii; experiment: Antibacterial activity against Acinetobacter baumannii A908 assessed as mutant prevention concentration after overnight incubation
[41] = tested on: Acinetobacter baumannii; experiment: Antibacterial activity against Acinetobacter baumannii A848 assessed as mutant prevention concentration after overnight incubation
[42] = tested on: Pseudomonas aeruginosa; experiment: Antibacterial activity against Pseudomonas aeruginosa P340 assessed as mutant prevention concentration after overnight incubation
[43] = tested on: Klebsiella pneumoniae; experiment: Antibacterial activity against beta-lactamase-positive ESBL-negative Klebsiella pneumoniae E473 assessed as mutant prevention concentration after overnight incubation; in short: as §1
[44] = tested on: Escherichia coli; experiment: Antibacterial activity against beta-lactamase-positive ESBL-positive Escherichia coli E452 incubated up to 7 days by agar dilution method; settings: E452, 168 h; in short: as §2
[45] = tested on: Escherichia coli; experiment: Antibacterial activity against beta-lactamase-positive ESBL-positive Escherichia coli E446 incubated up to 7 days by agar dilution method; settings: E446, 168 h; in short: as §2
[46] = tested on: Pseudomonas aeruginosa; experiment: Antibacterial activity against Pseudomonas aeruginosa P365 assessed as mutant prevention concentration after overnight incubation
[47] = tested on: Klebsiella pneumoniae; experiment: Antibacterial activity against beta-lactamase-positive ESBL-positive Klebsiella pneumoniae E478 assessed as mutant prevention concentration after overnight incubation; in short: as §1

## C[C@@H](O)[C@H]1C(=O)N2C(C(=O)O)=C(S[C@@H]3CN[C@H](C(=O)N(C)C)C3)[C@H](C)[C@H]12 [MEROPENEM]
[1]
  MPC: 0.5 µg/mL
[2]
  MIC: 0.06 µg/mL (≈ 0.156 µM)
[3]
  MPC: 0.125 µg/mL
[4]
  MPC: 4 µg/mL
[5]
  MPC: 16 µg/mL
[6]
  MPC: 0.125 µg/mL
[7]
  MIC: 4 µg/mL (≈ 10.4 µM)
[8]
  MPC: 0.06 µg/mL
[9]
  MPC: 4 µg/mL
[10]
  MPC: 8 µg/mL
[11]
  MPC: 8 µg/mL
[12]
  MPC: >8 µg/mL
[13]
  MPC: 32 µg/mL
[14]
  MPC: 8 µg/mL
[15]
  MPC: 0.06 µg/mL
[16]
  MPC: 8 µg/mL
[17]
  MPC: 0.06 µg/mL
[18]
  MIC: 4 µg/mL (≈ 10.4 µM)
[19]
  MPC: 32 µg/mL
[20]
  MPC: 32 µg/mL
[21]
  MIC: 2 µg/mL (≈ 5.22 µM)
[22]
  MIC: 0.06 µg/mL (≈ 0.156 µM)
[23]
  MPC: 0.06 µg/mL
[24]
  MPC: 16 µg/mL
[25]
  MPC: 4 µg/mL
[26]
  MIC: 0.06 µg/mL (≈ 0.156 µM)
[27]
  MPC: 0.125 µg/mL
[28]
  MPC: 32 µg/mL
[29]
  MPC: 16 µg/mL
[30]
  MPC: 0.06 µg/mL
[31]
  MPC: 8 µg/mL
[32]
  MIC: 0.03 µg/mL (≈ 0.0782 µM)
[33]
  MPC: 16 µg/mL
[34]
  MPC: 4 µg/mL
[35]
  MPC: 4 µg/mL
[36]
  MPC: >4 µg/mL
[37]
  MIC: 0.03 µg/mL (≈ 0.0782 µM)
[38]
  MPC: 64 µg/mL
[39]
  MPC: 8 µg/mL
[40]
  MPC: 4 µg/mL
[41]
  MPC: 32 µg/mL
[42]
  MPC: 4 µg/mL
[43]
  MPC: 16 µg/mL
[44]
  MIC: 0.03 µg/mL (≈ 0.0782 µM)
[45]
  MIC: 0.03 µg/mL (≈ 0.0782 µM)
[46]
  MPC: 8 µg/mL
[47]
  MPC: 8 µg/mL

## C[C@@H](O)[C@H]1C(=O)N2C(C(=O)O)=C(S[C@@H]3CN[C@H](C(=O)Nc4cccc(C(=O)O)c4)C3)[C@H](C)[C@H]12
[1]
  MPC: 1 µg/mL
[2]
  MIC: 0.06 µg/mL (≈ 0.126 µM)
[3]
  MPC: 0.06 µg/mL
[5]
  MPC: 128 µg/mL
[6]
  MPC: 0.03 µg/mL
[7]
  MIC: 8 µg/mL (≈ 16.8 µM)
[8]
  MPC: 1 µg/mL
[15]
  MPC: 0.5 µg/mL
[17]
  MPC: 0.06 µg/mL
[18]
  MIC: 8 µg/mL (≈ 16.8 µM)
[20]
  MPC: 64 µg/mL
[21]
  MIC: 8 µg/mL (≈ 16.8 µM)
[22]
  MIC: 0.06 µg/mL (≈ 0.126 µM)
[23]
  MPC: 0.016 µg/mL
[24]
  MPC: 32 µg/mL
[26]
  MIC: 0.03 µg/mL (≈ 0.0631 µM)
[27]
  MPC: 0.03 µg/mL
[30]
  MPC: 0.03 µg/mL
[32]
  MIC: 0.06 µg/mL (≈ 0.126 µM)
[37]
  MIC: 0.008 µg/mL (≈ 0.0168 µM)
[38]
  MPC: 64 µg/mL
[43]
  MPC: 32 µg/mL
[44]
  MIC: 0.03 µg/mL (≈ 0.0631 µM)
[45]
  MIC: 0.25 µg/mL (≈ 0.526 µM)
[47]
  MPC: 16 µg/mL
